Results reported in ChEMBL document CHEMBL1149249 (J Med Chem, 2004).

Legend:
Adenosine receptor A2a = Adenosine receptor A2a (Rattus norvegicus, UniProt P30543); assay: Displacement of [3H]ZM241385 from adenosine A2A receptor in rat brain membrane; assay type: cell membranes
Adenosine receptor A1 = target: T1, Adenosine receptor A1 (Rattus norvegicus, UniProt P25099); assay: Displacement of [3h]DPCPX from adenosine A receptor in rat cerebral cortex membrane
T1 sequence (P25099 whole entry): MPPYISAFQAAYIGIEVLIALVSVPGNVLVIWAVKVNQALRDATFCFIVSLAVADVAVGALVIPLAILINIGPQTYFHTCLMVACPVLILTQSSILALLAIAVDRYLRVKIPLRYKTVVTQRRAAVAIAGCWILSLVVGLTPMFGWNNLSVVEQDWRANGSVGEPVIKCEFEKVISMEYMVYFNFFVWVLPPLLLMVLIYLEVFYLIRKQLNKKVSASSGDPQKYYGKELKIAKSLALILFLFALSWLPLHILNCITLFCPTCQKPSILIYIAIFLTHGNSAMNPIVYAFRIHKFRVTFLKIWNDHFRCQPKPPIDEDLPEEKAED

Mus musculus [1] = assay: Reduction of haloperidol-induced catalepsy in orally dosed CD1 mouse; assay type: functional; settings: CD1, po
Outline: (§1)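 Male CD-1 mice (25–30 g) received haloperidol 3 mg/kg sc. Bar test used a 4.5 cm high, 1 cm bar with a 120 s cutoff, measured every 30 min. Once baseline catalepsy was stable (about 3 h), compound or vehicle was given by oral gavage. Catalepsy was then scored every 30 min for 2 h. Analysis was one-way ANOVA with Dunnett's post hoc test.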

Rattus norvegicus = assay: Reduction of haloperidol-induced catalepsy in orally dosed Sprague-Dawley rat; assay type: functional; settings: po
Outline: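 Male Sprague–Dawley rats (225–275 g) were given haloperidol 1 mg/kg, with bar tests every 30 min (1 cm bar, 10 cm high, 120 s maximum). After a stable cataleptic baseline at about 3 h, compound or vehicle was dosed by oral gavage. The bar test was repeated every 30 min for 2 h. Data were analyzed by one-way ANOVA with Dunnett's test.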

[2] = Metabolic stability in rat liver microsomes at 2 uM after 15 mins; assay type: ADME, Microsome; settings: read-out: Stability
Outline: (§2)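 Test compound at 2 μM final was incubated at 37 °C with shaking in Sprague–Dawley rat liver microsomes in 66 mM potassium phosphate pH 7.4. An NADP+/glucose-6-phosphate/MgCl2/G6P dehydrogenase regenerating system was present. Aliquots taken at 0, 15, 30 and 60 min were quenched in acetonitrile containing DPCPX internal standard. Percent parent remaining was measured by LC/MS.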

[3] = Metabolic stability in rat liver microsome at 2 uM after 30 mins; assay type: ADME; settings: liver microsomes, read-out: Stability; outline: as §2
[4] = Metabolic stability in rat liver microsome at 2 uM after 60 mins; assay type: ADME; settings: liver microsomes, read-out: Stability; outline: as §2
Mus musculus [5] = assay: Reduction of haloperidol-induced catalepsy in CD1 mouse within 30 mins at 3 mg/kg, po; assay type: functional; design: scale not given: the % may be the effect or the level left; outline: as §1

Sequence of Adenosine receptor A2a (P30543 whole entry): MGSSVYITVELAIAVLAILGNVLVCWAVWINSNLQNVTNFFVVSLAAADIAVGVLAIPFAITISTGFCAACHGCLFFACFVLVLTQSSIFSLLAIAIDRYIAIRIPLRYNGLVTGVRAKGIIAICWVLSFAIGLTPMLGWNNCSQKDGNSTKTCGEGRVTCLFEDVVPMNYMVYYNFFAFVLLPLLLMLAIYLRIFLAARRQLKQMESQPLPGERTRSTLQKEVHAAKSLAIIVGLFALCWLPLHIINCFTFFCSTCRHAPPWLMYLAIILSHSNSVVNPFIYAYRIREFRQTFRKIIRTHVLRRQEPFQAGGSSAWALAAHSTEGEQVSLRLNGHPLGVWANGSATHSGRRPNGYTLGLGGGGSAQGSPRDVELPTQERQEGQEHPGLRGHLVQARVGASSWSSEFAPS

Nc1nc(NC[C@H]2CCCN2Cc2c(F)cccc2F)nc2nc(-c3ccco3)nn12
Ki (Adenosine receptor A2a): 3.6 nM (antagonist)
Ki (Adenosine receptor A1): 427 nM (antagonist)
ED50 (Mus musculus [1]): 10 mg/kg
ED50 (Rattus norvegicus): 10 mg/kg

Cn1nc(C(F)(F)F)c(CN2CCN(c3nc(N)n4nc(-c5ccco5)nc4n3)CC2)c1Cl
remaining at 0.25 h, 2 µM [2]: 14%
ED50 (Mus musculus [1]): 3 mg/kg
ED50 (Rattus norvegicus): 3 mg/kg

Nc1nc(N2CCN3CCC[C@@H]3C2)nc2nc(-c3ccco3)nn12
Ki (Adenosine receptor A2a): 30 nM (antagonist)
Ki (Adenosine receptor A1): 1200 nM
remaining at 0.25 h, 2 µM [2]: 67%
remaining at 0.5 h, 2 µM [3]: 75%
remaining at 1 h, 2 µM [4]: 61%

Nc1nc(N2CCN3CCC[C@H]3C2)nc2nc(-c3ccco3)nn12
Ki (Adenosine receptor A2a): 46 nM (antagonist)
Ki (Adenosine receptor A1): > 500 nM
remaining at 0.25 h, 2 µM [2]: 69%
remaining at 0.5 h, 2 µM [3]: 54%
remaining at 1 h, 2 µM [4]: 36%

Nc1nc(N2CCN3C[C@@H](COc4ccc5ncccc5c4)CC[C@H]3C2)nc2nc(-c3ccco3)nn12
Ki (Adenosine receptor A2a): 0.6 nM (antagonist)
Ki (Adenosine receptor A1): 3500 nM
remaining at 0.25 h, 2 µM [2]: 42%
remaining at 0.5 h, 2 µM [3]: 25%
remaining at 1 h, 2 µM [4]: 16%

Nc1nc(N2CCN3[C@@H](CO)CCC[C@H]3C2)nc2nc(-c3ccco3)nn12 (racemic)
Ki (Adenosine receptor A2a): 3 nM (antagonist)
Ki (Adenosine receptor A1): 1300 nM

Nc1nc(N2CCN3C[C@H](CO)CC[C@H]3C2)nc2nc(-c3ccco3)nn12 (racemic)
Ki (Adenosine receptor A2a): 71 nM (antagonist)
Ki (Adenosine receptor A1): 6100 nM

Nc1nc(N2CCN3[C@@H](CO)CCC[C@H]3C2)cc2nc(-c3ccco3)nn12 (racemic)
Ki (Adenosine receptor A2a): 110 nM (antagonist)
Ki (Adenosine receptor A1): > 500 nM

Nc1nc(N2CCN3CCCCC3C2)cc2nc(-c3ccco3)nn12 (racemic)
Ki (Adenosine receptor A2a): 140 nM (antagonist)
Ki (Adenosine receptor A1): > 500 nM

Nc1nc(NC[C@@H]2CC[C@@H]3CN(c4ncccn4)CCN3C2)nc2nc(-c3ccco3)nn12 (racemic)
Ki (Adenosine receptor A2a): 0.3 nM (antagonist)
Ki (Adenosine receptor A1): 1600 nM
remaining at 0.25 h, 2 µM [2]: 89%
remaining at 0.5 h, 2 µM [3]: 65%
remaining at 1 h, 2 µM [4]: 43%

Nc1nc(N2CCN3C[C@@H](COc4ccccc4)CC[C@H]3C2)nc2nc(-c3ccco3)nn12 (racemic)
Ki (Adenosine receptor A2a): 21 nM (antagonist)
Ki (Adenosine receptor A1): > 500 nM

Nc1nc(N2CCN3C[C@@H](CO)CC[C@H]3C2)cc2nc(-c3ccco3)nn12 (racemic)
Ki (Adenosine receptor A2a): 96 nM (antagonist)
Ki (Adenosine receptor A1): > 500 nM
remaining at 0.25 h, 2 µM [2]: 100%
remaining at 0.5 h, 2 µM [3]: 100%
remaining at 1 h, 2 µM [4]: 85%
Activity (Mus musculus [5]): >50%

Nc1nc(N2CCN3C[C@@H](COc4cccc(F)c4)CC[C@H]3C2)nc2nc(-c3ccco3)nn12 (racemic)
Ki (Adenosine receptor A2a): 0.2 nM (antagonist)
Ki (Adenosine receptor A1): 3300 nM
remaining at 0.25 h, 2 µM [2]: 57%
remaining at 0.5 h, 2 µM [3]: 36%
remaining at 1 h, 2 µM [4]: 12%

Nc1cc(N2CCN3C[C@@H](CO)CC[C@H]3C2)nc2nc(-c3ccco3)nn12 (racemic)
Ki (Adenosine receptor A2a): 230 nM (antagonist)
Ki (Adenosine receptor A1): > 500 nM
remaining at 0.25 h, 2 µM [2]: 97%
remaining at 0.5 h, 2 µM [3]: 81%
remaining at 1 h, 2 µM [4]: 51%

Nc1cc(N2CCN3CCCCC3C2)nc2nc(-c3ccco3)nn12 (racemic)
Ki (Adenosine receptor A2a): 38 nM (antagonist)
Ki (Adenosine receptor A1): > 500 nM

Nc1nc(N2CCN3C[C@H](CO)CC[C@H]3C2)cc2nc(-c3ccco3)nn12 (racemic)
Ki (Adenosine receptor A2a): 240 nM (antagonist)
Ki (Adenosine receptor A1): > 1000 nM

Nc1nc(N2CCN3C[C@@H](CO)CC[C@H]3C2)nc2nc(-c3ccco3)nn12 (racemic)
Ki (Adenosine receptor A2a): 45 nM (antagonist)
Ki (Adenosine receptor A1): 660 nM (antagonist)
remaining at 0.25 h, 2 µM [2]: 100%
remaining at 0.5 h, 2 µM [3]: 100%
remaining at 1 h, 2 µM [4]: 100%
Activity (Mus musculus [5]): >50%

Nc1cc(N2CCN3C[C@H](CO)CC[C@H]3C2)nc2nc(-c3ccco3)nn12 (racemic)
Ki (Adenosine receptor A2a): 860 nM (antagonist)
Ki (Adenosine receptor A1): > 1000 nM

Nc1cc(N2CCN3[C@@H](CO)CCC[C@H]3C2)nc2nc(-c3ccco3)nn12 (racemic)
Ki (Adenosine receptor A2a): 610 nM (antagonist)
Ki (Adenosine receptor A1): > 500 nM

NC[C@H]1CC[C@H]2CN(c3nc(N)n4nc(-c5ccco5)nc4n3)CCN2C1 (racemic)
Ki (Adenosine receptor A2a): 16 nM (antagonist)
Ki (Adenosine receptor A1): > 500 nM

Nc1nc(N2CCN3CCCCC3C2)nc2nc(-c3ccco3)nn12 (racemic)
Ki (Adenosine receptor A2a): 12 nM (antagonist)
Ki (Adenosine receptor A1): 860 nM (antagonist)
